Experimental data as given in ChEMBL document CHEMBL1143428, “Extended-spectrum-beta-lactamase-producing Enterobacteriaceae strains in various types of private health care centers” (2007).
Values after ≈ are worked out from the molar mass of the structure shown.

Legend:
Type in all cases: functional
Klebsiella aerogenes [1] = experiment: Antimicrobial activity against Enterobacter aerogenes Ea1 expressing TEM-24b gene
Procedure, shortened: (§1)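 Clinical isolates from private health care centers. β-Lactamase content was assigned by isoelectric focusing, PCR with blaTEM-, blaSHV- and blaCTX-M-specific primers, and sequencing. MICs (μg/ml) were reported for amoxicillin, cefoxitin, cefotaxime, ceftazidime, imipenem and ertapenem. Amoxicillin, cefotaxime and ceftazidime were also tested with clavulanic acid held at a fixed 2 μg/ml.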

Escherichia coli [2] = experiment: Antimicrobial activity against Escherichia coli Ec10 expressing TEM-24b gene
Procedure, shortened: (§2)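 β-Lactam MICs (μg/ml) measured against clinical Enterobacteriaceae isolates collected from private health care centers. Enzyme content of each isolate was assigned by isoelectric focusing, PCR with blaTEM/blaSHV/blaCTX-M primers and sequencing, with cloning to separate coexisting TEM or SHV genes. In combination tests, the β-lactamase inhibitor clavulanic acid was held at a fixed 2 μg/ml.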

Proteus mirabilis [3] = experiment: Antimicrobial activity against Proteus mirabilis Pm4 expressing TEM-21 gene; procedure, shortened: as §1
Klebsiella aerogenes [4] = experiment: Antimicrobial activity against Enterobacter aerogenes Ea2 expressing TEM-3 AmpC gene; procedure, shortened: as §1
Escherichia coli [5] = experiment: Antimicrobial activity against Escherichia coli Ec4 expressing CTX-M-1 AmpC gene; procedure, shortened: as §2
Escherichia coli [6] = experiment: Antimicrobial activity against Escherichia coli Ec5 expressing CTX-M-2 TEM-1 gene; procedure, shortened: as §2
Proteus mirabilis [7] = experiment: Antimicrobial activity against Proteus mirabilis Pm1-Pm3 expressing TEM-24b gene; procedure, shortened: as §1
Escherichia coli [8] = experiment: Antimicrobial activity against Escherichia coli Ec9 expressing TEM-24b TEM-26 gene; procedure, shortened: as §2
Escherichia coli [9] = experiment: Antimicrobial activity against Escherichia coli Ec7 expressing SHV-12 IRT-6 gene; procedure, shortened: as §1
Klebsiella oxytoca = experiment: Antimicrobial activity against Klebsiella oxytoca expressing TEM-11 gene; procedure, shortened: as §1
Morganella morganii = experiment: Antimicrobial activity against Morganella morganii expressing TEM-24b AmpC gene; procedure, shortened: as §2
Enterobacter cloacae = experiment: Antimicrobial activity against Enterobacter cloacae Ecl1 expressing TEM-24b AmpC TEM-1 gene; procedure, shortened: as §2
Escherichia coli [10] = experiment: Antimicrobial activity against Escherichia coli Ec2 containing pEc1-B plasmid expressing CTX-M-15 TEM-1 OXA-1 gene; procedure, shortened: as §1
Klebsiella pneumoniae [11] = experiment: Antimicrobial activity against Klebsiella pneumoniae Kp1 expressing SHV-4 gene; procedure, shortened: as §2
Klebsiella pneumoniae [12] = experiment: Antimicrobial activity against Klebsiella pneumoniae Kp2 expressing TEM-15 gene; procedure, shortened: as §2
Klebsiella aerogenes [13] = experiment: Antimicrobial activity against Enterobacter aerogenes Ea2 expressing TEM-3 gene; procedure, shortened: as §1
Klebsiella pneumoniae [14] = experiment: Antimicrobial activity against Klebsiella pneumoniae Kp3 expressing SHV-2a TEM-1 gene; procedure, shortened: as §2
Klebsiella pneumoniae [15] = experiment: Antimicrobial activity against Klebsiella pneumoniae Kp2 expressing TEM-15 TEM-17 TEM-1 gene; procedure, shortened: as §2
Escherichia coli [16] = experiment: Antimicrobial activity against Escherichia coli Ec2-a containing pEc1-C plasmid expressing CTX-M-15 OXA-1 gene; procedure, shortened: as §1
Klebsiella pneumoniae [17] = experiment: Antimicrobial activity against Klebsiella pneumoniae Kp4 expressing SHV-12 SHV-1 and plasmid-mediated cephalosporinase CMY-4; procedure, shortened: as §2
Klebsiella pneumoniae [18] = experiment: Antimicrobial activity against Klebsiella pneumoniae Kp5 expressing plasmid-mediated cephalosporinase ACC-1 and TEM-1; procedure, shortened: as §2
Escherichia coli [19] = experiment: Antimicrobial activity against Escherichia coli Ec6 expressing CTX-M-14 gene; procedure, shortened: as §2
Escherichia coli [20] = experiment: Antimicrobial activity against Escherichia coli Ec3 expressing CTX-M-15 TEM-1 OXA-1 gene; procedure, shortened: as §2
Escherichia coli [21] = experiment: Antimicrobial activity against Escherichia coli Ec1 containing pEc1-A plasmid expressing CTX-M-15 TEM-1 OXA-1 gene; procedure, shortened: as §2
Escherichia coli [22] = experiment: Antimicrobial activity against Escherichia coli Ec2 containing pEc1-D plasmid expressing CTX-M-15 TEM-1 OXA-1gene; procedure, shortened: as §2
Escherichia coli [23] = experiment: Antimicrobial activity against Escherichia coli Ec8 expressing TEM-21 AmpC gene; procedure, shortened: as §1
Klebsiella aerogenes [24] = experiment: Antimicrobial activity against Enterobacter aerogenes Ea1 expressing TEM-24b AmpC +/- TEM-1 or TEM-2 gene; procedure, shortened: as §2

| SMILES | MIC (Klebsiella aerogenes [1]) [µg/mL] | MIC (Proteus mirabilis [3]) [µg/mL] | MIC (Klebsiella aerogenes [4]) [µg/mL] | MIC (Escherichia coli [5]) [µg/mL] | MIC (Escherichia coli [6]) [µg/mL] | MIC (Proteus mirabilis [7]) [µg/mL] | MIC (Escherichia coli [8]) [µg/mL] | MIC (Escherichia coli [9]) [µg/mL] | MIC (Klebsiella oxytoca) [µg/mL] | MIC (Morganella morganii) [µg/mL] | MIC (Enterobacter cloacae) [µg/mL] | MIC (Escherichia coli [10]) [µg/mL] | MIC (Klebsiella pneumoniae [11]) [µg/mL] | MIC (Klebsiella pneumoniae [12]) [µg/mL] | MIC (Klebsiella aerogenes [13]) [µg/mL] | MIC (Klebsiella pneumoniae [14]) [µg/mL] | MIC (Klebsiella pneumoniae [15]) [µg/mL] | MIC (Escherichia coli [16]) [µg/mL] | MIC (Klebsiella pneumoniae [17]) [µg/mL] | MIC (Klebsiella pneumoniae [18]) [µg/mL] | other results |
| --- | --- | --- | --- | --- | --- | --- | --- | --- | --- | --- | --- | --- | --- | --- | --- | --- | --- | --- | --- | --- | --- |
| CC(C)(O/N=C(\C(=O)N[C@@H]1C(=O)N2C(C(=O)[O-])=C(C[n+]3ccccc3)CS[C@H]12)c1csc(N)n1)C(=O)O [CEFTAZIDIME] | 128 (≈ 234 µM) | 1 (≈ 1.83 µM) | 16 (≈ 29.3 µM) | 8 (≈ 14.6 µM) | 1 (≈ 1.83 µM) | 8 (≈ 14.6 µM) | 128 (≈ 234 µM) | 128 (≈ 234 µM) | 128 (≈ 234 µM) | 128 (≈ 234 µM) | 512 (≈ 937 µM) | 16 (≈ 29.3 µM) | 128 (≈ 234 µM) | 32 (≈ 58.5 µM) | 16 (≈ 29.3 µM) | 256 (≈ 468 µM) | 512 (≈ 937 µM) | 256 (≈ 468 µM) | 4 (≈ 7.32 µM) | 64 (≈ 117 µM) | MIC (Escherichia coli [2]): 256 µg/mL (≈ 468 µM); MIC (Escherichia coli [19]): 4 µg/mL (≈ 7.32 µM); MIC (Escherichia coli [20]): 256 µg/mL (≈ 468 µM); MIC (Escherichia coli [21]): 64 µg/mL (≈ 117 µM); MIC (Escherichia coli [22]): 1 µg/mL (≈ 1.83 µM); MIC (Escherichia coli [23]): 64 µg/mL (≈ 117 µM); MIC (Klebsiella aerogenes [24]): 256 µg/mL (≈ 468 µM) |
| C[C@@H](O)[C@H]1C(=O)N2C(C(=O)O)=C(S[C@@H]3CN[C@H](C(=O)Nc4cccc(C(=O)O)c4)C3)[C@H](C)[C@H]12 [ERTAPENEM] | 0.02 (≈ 0.0421 µM) | 0.01 (≈ 0.021 µM) | 0.2 (≈ 0.421 µM) | 0.05 (≈ 0.105 µM) | 0.05 (≈ 0.105 µM) | 0.01 (≈ 0.021 µM) | ≤ 0.01 | 0.2 (≈ 0.421 µM) | 0.1 (≈ 0.21 µM) | 0.02 (≈ 0.0421 µM) | 0.5 (≈ 1.05 µM) | 0.1 (≈ 0.21 µM) | 0.02 (≈ 0.0421 µM) | 0.02 (≈ 0.0421 µM) | 0.02 (≈ 0.0421 µM) | 0.02 (≈ 0.0421 µM) | 0.1 (≈ 0.21 µM) | 0.2 (≈ 0.421 µM) | 0.01 (≈ 0.021 µM) | 0.05 (≈ 0.105 µM) | MIC (Escherichia coli [2]): 0.02 µg/mL (≈ 0.0421 µM); MIC (Escherichia coli [19]): 0.02 µg/mL (≈ 0.0421 µM); MIC (Escherichia coli [20]): 0.1 µg/mL (≈ 0.21 µM); MIC (Escherichia coli [21]): 0.05 µg/mL (≈ 0.105 µM); MIC (Escherichia coli [22]): 0.05 µg/mL (≈ 0.105 µM); MIC (Escherichia coli [23]): 0.1 µg/mL (≈ 0.21 µM); MIC (Klebsiella aerogenes [24]): 0.05 µg/mL (≈ 0.105 µM) |
| C[C@@H](O)[C@H]1C(=O)N2C(C(=O)O)=C(SCCNC=N)C[C@H]12 [IMIPENEM ANHYDROUS] | 0.5 (≈ 1.67 µM) | 1 (≈ 3.34 µM) | 1 (≈ 3.34 µM) | 1 (≈ 3.34 µM) | 0.5 (≈ 1.67 µM) | 1 (≈ 3.34 µM) | 0.5 (≈ 1.67 µM) | 0.5 (≈ 1.67 µM) | 0.5 (≈ 1.67 µM) | 4 (≈ 13.4 µM) | 1 (≈ 3.34 µM) | 0.5 (≈ 1.67 µM) | 0.5 (≈ 1.67 µM) | 0.5 (≈ 1.67 µM) | 0.5 (≈ 1.67 µM) | 1 (≈ 3.34 µM) | 0.5 (≈ 1.67 µM) | 0.5 (≈ 1.67 µM) | 1 (≈ 3.34 µM) | 0.5 (≈ 1.67 µM) | MIC (Escherichia coli [19]): 0.5 µg/mL (≈ 1.67 µM); MIC (Escherichia coli [20]): 0.5 µg/mL (≈ 1.67 µM); MIC (Escherichia coli [22]): 0.5 µg/mL (≈ 1.67 µM); MIC (Escherichia coli [23]): 0.5 µg/mL (≈ 1.67 µM); MIC (Klebsiella aerogenes [24]): 0.5 µg/mL (≈ 1.67 µM) |
